Reference: ChEMBL document CHEMBL1151453, “Subinhibitory concentrations of azithromycin decrease nontypeable Haemophilus influenzae biofilm formation and Diminish established biofilms” (2008)
Values after ≈ are worked out from the molar mass of the structure shown. Active and inactive are the calls of the source. The rule behind the calls is not given here.

Experiments:
Haemophilus influenzae [1] = assay: Antimicrobial activity against nontypeable Haemophilus influenzae isolate 2019 expressing GFP isolated from patient with COPD assessed as decrease biomass of biofilm at 0.125 ug/mL after 2 days using flow cell culture relative to control; format: functional, organism-based
Procedure, shortened: (§1)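 Flow cell: GFPmut3-expressing strain 2019 (pRSM2211, kanamycin selection before inoculation) attached under a glass coverslip. Medium: 1% BHI with NAD and hemin ([…]) in 150 mM NaCl, 0.08 ml/min flow, 37°C. Antibiotic at 0.125 μg/ml, either from inoculation or added after 2 days. Confocal imaging; biomass and maximal thickness by COMSTAT (n = 3).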

Haemophilus influenzae [2] = assay: Antimicrobial activity against nontypeable Haemophilus influenzae isolate 2019 expressing GFP isolated from patient with COPD assessed as decrease in biomass of biofilm in 2 days established biofilm at 0.125 ug/mL after 4 days using flow cell culture; format: functional, organism-based; procedure, shortened: as §1
Haemophilus influenzae [3] = assay: Antimicrobial activity against azithromycin-resistant nontypeable Haemophilus influenzae isolate S61 assessed as inhibition of biofilm formation at >64 ug/mL; format: functional, organism-based
Procedure, shortened: (§2)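 Static-culture biofilm: mid-log-phase bacteria in BHI broth with 10 μg/ml hemin and 10 μg/ml NAD, azithromycin 0.06 to 64 μg/ml, flat-bottom polystyrene 96-well plates, 37°C. Planktonic growth read hourly as A490 over the first 7 h. Biomass at the air-liquid interface stained with crystal violet at 24 h, same wells. Representative data, n = 3.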

Haemophilus influenzae [4] = assay: Antimicrobial activity against nontypeable Haemophilus influenzae isolate 2019 expressing GFP isolated from patient with COPD assessed as decrease in biofilm formation at 0.125 ug/mL treated for 4 days measured on day 2 to 4 using flow cell culture; format: functional, organism-based; procedure, shortened: as §1
Haemophilus influenzae [5] = assay: Antimicrobial activity against azithromycin-resistant nontypeable Haemophilus influenzae isolate S34 assessed as inhibition of biofilm formation at >64 ug/mL; format: functional, organism-based; procedure, shortened: as §2
Haemophilus influenzae [6] = assay: Antimicrobial activity against azithromycin-resistant nontypeable Haemophilus influenzae isolate S52 assessed as inhibition of biofilm formation at 8 ug/mL after 7 hrs using crystal violet; format: functional, organism-based
Haemophilus influenzae [7] = assay: Antimicrobial activity against nontypeable Haemophilus influenzae isolate 2019 expressing GFP isolated from patient with COPD assessed as inhibition of biofilm formation at 0.25 ug/ml after 7 hrs using crystal violet; format: functional, organism-based
Haemophilus influenzae [8] = assay: Antimicrobial activity against nontypeable Haemophilus influenzae isolate 2019 expressing GFP isolated from patient with COPD assessed as decrease maximal thickness of biofilm at 0.125 ug/mL after 2 days using flow cell culture relative to control; format: functional, organism-based; procedure, shortened: as §1
Haemophilus influenzae [9] = assay: Antimicrobial activity against azithromycin-resistant nontypeable Haemophilus influenzae isolate S44 assessed as inhibition of biofilm formation at >64 ug/mL; format: functional, organism-based; procedure, shortened: as §2
Haemophilus influenzae [10] = assay: Antimicrobial activity against nontypeable Haemophilus influenzae isolate 2019 expressing GFP isolated from patient with COPD assessed as growth inhibition at 0.125 ug/mL […]; format: functional, organism-based
Haemophilus influenzae [11] = assay: Antimicrobial activity against nontypeable Haemophilus influenzae isolate 2019 expressing GFP isolated from patient with COPD assessed as decrease in maximal thickness of biofilm at 0.125 ug/mL incubated for 2 days measured after days 4 using flow cell culture; format: functional, organism-based; procedure, shortened: as §1
Haemophilus influenzae [12] = assay: Antimicrobial activity against nontypeable Haemophilus influenzae isolate 2019 expressing GFP isolated from patient with COPD assessed as maximal doubling time at 0.125 ug/mL using flow cell culture after 24 hrs; format: functional
Procedure, shortened: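 Growth curves: overnight strain 2019 culture, 1 ml diluted into 24 ml supplemented BHI (starting OD600 <0.050), antibiotic 0.03–2 μg/ml. Shaken at 37°C, OD600 read hourly. Maximal doubling time taken from the curves. Also repeated in flow-cell medium (1% supplemented BHI in 150 mM NaCl).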

Haemophilus influenzae [13] = assay: Antimicrobial activity against nontypeable Haemophilus influenzae isolate 2019 expressing GFP isolated from patient with COPD assessed as decrease in biomass of biofilm at 0.125 ug/mL incubated for 2 days measured after day 4 using flow cell culture; format: functional, organism-based; procedure, shortened: as §1
Haemophilus influenzae [14] = assay: Antimicrobial activity against nontypeable Haemophilus influenzae isolate 2019 expressing GFP isolated from patient with COPD assessed as decrease in established biofilm formation at 0.125 ug/mL treated for 4 days measured on day 2 to 4 using flow cell culture; format: functional, organism-based; procedure, shortened: as §1
Haemophilus influenzae [15] = assay: Antimicrobial activity against nontypeable Haemophilus influenzae isolate 2019 expressing GFP isolated from patient with COPD assessed as viability at 0.125 ug/mL incubated for 2 days measured on day 4 using flow cell culture; format: functional, organism-based
Haemophilus influenzae [16] = assay: Antimicrobial activity against azithromycin-resistant nontypeable Haemophilus influenzae isolate S43 assessed as inhibition of biofilm formation at >64 ug/mL; format: functional, organism-based; procedure, shortened: as §2
Haemophilus influenzae [17] = assay: Antimicrobial activity against nontypeable Haemophilus influenzae isolate 2019 expressing GFP isolated from patient with COPD by broth microdilution method; format: functional
Procedure, shortened: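 MIC for strain 2019 carrying pRSM2211, by CLSI broth microdilution, done in a clinical microbiology laboratory.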

Haemophilus influenzae [18] = assay: Antimicrobial activity against nontypeable Haemophilus influenzae isolate 2019 expressing GFP isolated from patient with COPD assessed as viability at 0.125 ug/mL after 2 days using flow cell culture; format: functional, organism-based
Procedure, shortened: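 Flow-cell biofilms of GFP-expressing strain 2019 grown 2 days with or without 0.125 μg/ml antibiotic, then stained with propidium iodide for 15 min.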

Haemophilus influenzae [19] = assay: Antimicrobial activity against azithromycin-resistant nontypeable Haemophilus influenzae isolate S57 assessed as inhibition of biofilm formation at 64 ug/mL after 7 hrs using crystal violet; format: functional, organism-based
Haemophilus influenzae [20] = assay: Antimicrobial activity against azithromycin-resistant nontypeable Haemophilus influenzae isolate S53 assessed as inhibition of biofilm formation at 16 ug/mL after 7 hrs using crystal violet; format: functional, organism-based
Haemophilus influenzae [21] = assay: Antimicrobial activity against nontypeable Haemophilus influenzae isolate 2019 expressing GFP isolated from patient with COPD assessed as decrease biofilm formation at 0.125 ug/mL after 2 days using flow cell culture relative to control; format: functional, organism-based; procedure, shortened: as §1
Haemophilus influenzae [22] = assay: Antimicrobial activity against nontypeable Haemophilus influenzae isolate 2019 expressing GFP isolated from patient with COPD assessed as decrease in maximum thickness of biofilm in 2 days established biofilm at 0.125 ug/mL after 4 days using flow cell culture; format: functional, organism-based; procedure, shortened: as §1
Haemophilus influenzae [23] = assay: Antimicrobial activity against nontypeable Haemophilus influenzae isolate 2019 expressing GFP isolated from patient with COPD assessed as decrease in biomass of biofilm at 16 ug/mL after 2 days; format: functional, organism-based
Procedure, shortened: (§3)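 Flow cell: GFPmut3-expressing strain 2019 (kanamycin selection before inoculation) grown under a glass coverslip at 37°C. Medium was 1% BHI with NAD and hemin (1% final) in 150 mM NaCl, flowing at 0.08 ml/min, with or without antibiotic. Established-biofilm arm: no drug days 0–2, then drug days 2–4. Confocal imaging; biomass and maximal thickness by COMSTAT; n = 3.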

Haemophilus influenzae [24] = assay: Antimicrobial activity against nontypeable Haemophilus influenzae isolate 2019 expressing GFP isolated from patient with COPD assessed as decrease in maximal thickness of biofilm at 0.25 ug/mL after 2 days; format: functional, organism-based; procedure, shortened: as §3
Haemophilus influenzae [25] = assay: Antimicrobial activity against nontypeable Haemophilus influenzae isolate 2019 expressing GFP isolated from patient with COPD by […] assay; format: functional, organism-based
Procedure, shortened: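 MIC for strain 2019 carrying pRSM2211 determined by CLSI broth microdilution and Etest, performed by a hospital clinical microbiology laboratory.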

Haemophilus influenzae [26] = assay: Antimicrobial activity against nontypeable Haemophilus influenzae isolate 2019 expressing GFP isolated from patient with COPD assessed as decrease in biomass of biofilm at 0.25 ug/mL after 2 days; format: functional, organism-based; procedure, shortened: as §3
Haemophilus influenzae [27] = assay: Antimicrobial activity against nontypeable Haemophilus influenzae isolate 2019 expressing GFP isolated from patient with COPD assessed as decrease in maximal thickness of biofilm at 0.25 ug/mL after 4 days; format: functional, organism-based; procedure, shortened: as §3
Haemophilus influenzae [28] = assay: Antimicrobial activity against nontypeable Haemophilus influenzae isolate 2019 expressing GFP isolated from patient with COPD assessed as decrease in biomass of 2 days established biofilm measured on day 4 using flow cell culture; format: functional, organism-based; procedure, shortened: as §3
Haemophilus influenzae [29] = assay: Antimicrobial activity against nontypeable Haemophilus influenzae isolate 2019 expressing GFP isolated from patient with COPD assessed as decrease in biomass of biofilm at 0.25 ug/mL after 4 days; format: functional, organism-based; procedure, shortened: as §3
Haemophilus influenzae [30] = assay: Antimicrobial activity against nontypeable Haemophilus influenzae isolate 2019 expressing GFP isolated from patient with COPD assessed as growth inhibition at 0.25 ug/mL using static culture after 24 hrs; format: functional, organism-based
Haemophilus influenzae [31] = assay: Antimicrobial activity against nontypeable Haemophilus influenzae isolate 2019 expressing GFP isolated from patient with COPD assessed as decrease in maximal thickness of biofilm at 16 ug/mL after 2 days; format: functional, organism-based; procedure, shortened: as §3
Haemophilus influenzae [32] = assay: Antimicrobial activity against nontypeable Haemophilus influenzae isolate 2019 expressing GFP isolated from patient with COPD assessed as maximal doubling time at 0.25 ug/mL using flow cell culture after 24 hrs; format: functional, organism-based
Haemophilus influenzae [33] = assay: Antimicrobial activity against nontypeable Haemophilus influenzae isolate 2019 expressing GFP isolated from patient with COPD assessed as decrease in biofilm formation at 8 ug/mL after 2 days; format: functional, organism-based; procedure, shortened: as §3
Haemophilus influenzae [34] = assay: Antimicrobial activity against nontypeable Haemophilus influenzae isolate 2019 expressing GFP isolated from patient with COPD assessed as inhibition biofilm formation at 0.25 ug/mL after 2 days; format: functional, organism-based; procedure, shortened: as §3

## CC[C@H]1OC(=O)[C@H](C)[C@@H](O[C@H]2C[C@@](C)(OC)[C@@H](O)[C@H](C)O2)[C@H](C)[C@@H](O[C@@H]2O[C@H](C)C[C@H](N(C)C)[C@H]2O)[C@](C)(O)C[C@@H](C)CN(C)[C@H](C)[C@@H](O)[C@]1(C)O [AZITHROMYCIN]
Haemophilus influenzae [1]
  Activity: Active
Haemophilus influenzae [2]
  Activity: Active
Haemophilus influenzae [3]
  Activity: Active
Haemophilus influenzae [4]
  Activity: Active
Haemophilus influenzae [5]
  Activity: Active
Haemophilus influenzae [6]
  Activity: Active
Haemophilus influenzae [7]
  Activity: Active
Haemophilus influenzae [8]
  Activity: Active
Haemophilus influenzae [9]
  Activity: Active
Haemophilus influenzae [10]
  Activity: inactive
Haemophilus influenzae [11]
  Activity: inactive
Haemophilus influenzae [12]
  Activity: 44 min
Haemophilus influenzae [13]
  Activity: inactive
Haemophilus influenzae [14]
  Activity: Active
Haemophilus influenzae [15]
  Activity: inactive
Haemophilus influenzae [16]
  Activity: Active
Haemophilus influenzae [17]
  MIC: 0.5 µg/mL (≈ 0.668 µM)
Haemophilus influenzae [18]
  Activity: inactive
Haemophilus influenzae [19]
  Activity: Active
Haemophilus influenzae [20]
  Activity: Active
Haemophilus influenzae [21]
  Activity: Active
Haemophilus influenzae [22]
  Activity: Active

## GENTAMICIN
Haemophilus influenzae [23]
  Activity: Active
Haemophilus influenzae [24]
  Activity: inactive
Haemophilus influenzae [25]
  MIC: 2 µg/mL
Haemophilus influenzae [26]
  Activity: inactive
Haemophilus influenzae [27]
  Activity: inactive
Haemophilus influenzae [28]
  Activity: Dose-dependent effect
Haemophilus influenzae [29]
  Activity: inactive
Haemophilus influenzae [30]
  Activity: Active
Haemophilus influenzae [31]
  Activity: Active
Haemophilus influenzae [32]
  Activity: 51 min
Haemophilus influenzae [33]
  Activity: Active
Haemophilus influenzae [34]
  Activity: Active

## CC[C@H]1OC(=O)[C@H](C)[C@@H](O[C@H]2C[C@@](C)(OC)[C@@H](O)[C@H](C)O2)[C@H](C)[C@@H](O[C@@H]2O[C@H](C)C[C@H](N(C)C)[C@H]2O)[C@](C)(O)C[C@@H](C)C(=O)[C@H](C)[C@@H](O)[C@]1(C)O
Haemophilus influenzae [34]
  Activity: inactive
